Measurements published in the array DNA melting data of Ke et al. (doi:10.1101/2024.01.08.574731).

Tests used:
[1] = melting temperature; fluorescence melt of hairpins on a sequencing array, two-state fit, raised by 9.35 °C to match UV melts; settings: sodium 0.088 M
Procedure, shortened: (§1)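 To match UV melts, fitted temperatures were raised by 9.35 °C. These fits were bootstrapped two-state models that gave melting temperature and folding enthalpy, combined by inverse variance over four replicates. The input was normalised Cy3 fluorescence of library hairpins with annealed Cy3 and quencher oligos on a sequenced MiSeq flow cell, imaged in 50 mM Na-HEPES pH 8.0, 25 mM NaCl in 2.5 °C steps up to 60 °C.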

[2] = folding enthalpy; higher = less favourable; fluorescence melt of hairpins on a sequencing array, two-state fit; settings: sodium 0.088 M
Procedure, shortened: as §1

Sequence | Tm [1] | folding enthalpy [2]
GGCGACGAAAGTCGCGCC ((((((....)))..))) | 65.8 °C | -6.6 kcal/mol
GCATATACGAAAGTATGC (((..(((....)))))) | 41.5 °C | -22.3 kcal/mol
GTGATCGAAAGATCACAC ((((((....)))..))) | 67.3 °C | -14.1 kcal/mol
GCATCGCGAAAGCGTAGC ((..(((....)))..)) | 48.5 °C | -17.1 kcal/mol
GCGTCCGAAAGGACTCGC ((((((....)))..))) | 51 °C | -12.3 kcal/mol
GTTGCCGAAAGGCTCAAC ((((((....)))..))) | 29.8 °C | -7.95 kcal/mol
GCGATAGGAAACTATTGC ((.((((....)))).)) | 45.6 °C | -38.8 kcal/mol
GATCGTTTCAACGATC ((((((....)))))) | 59.7 °C | -42 kcal/mol
GATCTTGGAAACGAGATC (((((.(....).))))) | 44.2 °C | -36.7 kcal/mol
GCGGACGCCCGC ((((....)))) | 56.1 °C | -20.1 kcal/mol
GATCACGGCTGTGATC ((((((....)))))) | 62.3 °C | -44.5 kcal/mol
GTCCCGGGAAACCGGAAC ((.((((....)))).)) | 44.4 °C | -14.9 kcal/mol
GCGTCACACGC ((((...)))) | 56.2 °C | -23.6 kcal/mol
GTGGATCGAAAGATTCAC (((.(((....))).))) | 53.8 °C | -38.2 kcal/mol
GTACTGGGAAACCAGCAC ((.((((....)))).)) | 42.3 °C | -20.4 kcal/mol
GTCCGCACGAAAGTGGAC (((..(((....)))))) | 47.1 °C | -19.6 kcal/mol
GGGAGCGAAAGCTATCCC ((((((....)))..))) | 48 °C | -16.6 kcal/mol
GTCCAGGGAAACCCGGAC ((((.((....)).)))) | 51 °C | -36.1 kcal/mol
GCAATCCCGAAAGGGTGC (((..(((....)))))) | 46.6 °C | -19.1 kcal/mol
GATCTAATGTTAGATC ((((((....)))))) | 40.2 °C | -34.3 kcal/mol
GCGGTCGAAAGACCTCGC ((((((....)))..))) | 50.2 °C | -14.8 kcal/mol
GGGAGCGCGAAAGCGCCC (((..(((....)))))) | 58.6 °C | -10.1 kcal/mol
GATCCAGTCTTGGATC ((((((....)))))) | 53.5 °C | -43.5 kcal/mol
CGAATGAAAATTCG (((((....))))) | 48.1 °C | -22.5 kcal/mol

Sequence | Tm [1] | folding enthalpy [2]
GTCCCTGGAAACGGGGAC (((((.(....).))))) | 56.4 °C | -49 kcal/mol
GCGCGGCGAAAGCCAGGC ((..(((....)))..)) | 54.4 °C | -14.1 kcal/mol
GGTCCCGAAAGGGCAACC ((((((....)))..))) | 38.4 °C | -12.4 kcal/mol
GCGATGTGTCGC ((((....)))) | 57 °C | -28.6 kcal/mol
GATGGAGGAAACTCTGTC ((..(((....)))..)) | 29.1 °C | -21 kcal/mol
GCGTATGACGC ((((...)))) | 54 °C | -17.5 kcal/mol
GTCGGATCGAAAGATGAC (((..(((....)))))) | 31.7 °C | -16.7 kcal/mol
GATCGTTTGCACGATC ((((((....)))))) | 54.7 °C | -27 kcal/mol
GCGCAGGGAAACCTGCAC (.(((((....))))).) | 47.6 °C | -12.7 kcal/mol
GATCGATAATTCGATC ((((((....)))))) | 51.2 °C | -39.6 kcal/mol
GCACCGCGAAAGCGCAGC ((..(((....)))..)) | 38.4 °C | -9.35 kcal/mol
GCCGCCGAAAGGCAAGGC ((((((....)))..))) | 65.5 °C | -24.6 kcal/mol
GGTTCCCGAAAGGGTACC (((.(((....))).))) | 57.5 °C | -33.6 kcal/mol
GCGGCGCGAAAGCGAAGC ((..(((....)))..)) | 68.1 °C | -29 kcal/mol
GGCCCCGAAAGGGCGGCC ((((((....)))..))) | 64.7 °C | -16.9 kcal/mol
GGAGACACGAAAGTGTCC (((..(((....)))))) | 44.1 °C | -8.97 kcal/mol
GTGTAGGGAAACTTGCAC (((.(.(....).).))) | 29.4 °C | -17.7 kcal/mol
GAGCAGCGAAAGCTACTC (((.(((....))).))) | 49.6 °C | -22.3 kcal/mol
GGAGCCGAAAGGCAATCC ((((((....)))..))) | 38 °C | -11.2 kcal/mol
GAGTGCGAAAGCAATCTC ((((((....)))..))) | 53.7 °C | -21.4 kcal/mol
GTACCAGGAAACTAGTAC ((((.((....)).)))) | 28.7 °C | -15.3 kcal/mol
GATCGCACGAAAGTGATC (((..(((....)))))) | 36.4 °C | -16.3 kcal/mol
GTACCCACGAAAGTGTAC (((..(((....)))))) | 26.2 °C | -11.5 kcal/mol
GTACCCGGAAACGGATAC (((.(((....))).))) | 42.2 °C | -24.3 kcal/mol

Sequence | Tm [1] | folding enthalpy [2]
GCTCTGTCGAAAGACAGC (((..(((....)))))) | 36.5 °C | -8.62 kcal/mol
GCAGGGCGAAAGCGCGGC ((.(.((....)).).)) | 62.9 °C | -29.2 kcal/mol
AGAAGGAAACTTCT (((((....))))) | 30.7 °C | -13.6 kcal/mol
GACAGCCGAAAGGCAGTC (((.(((....))).))) | 60.1 °C | -22.5 kcal/mol
GATCGGTTTACCGATC ((((((....)))))) | 68.6 °C | -37.4 kcal/mol
GTACCGCGAAAGCGATAC (((.(((....))).))) | 48.5 °C | -23.6 kcal/mol
CGAGCTCGGAAACGATCG (((..(((....)))))) | 27.9 °C | -6.9 kcal/mol
GATCGTGGCACGATC ((((((...)))))) | 59.8 °C | -45.8 kcal/mol
GATTGTGGAAACATGATC (((..((....))..))) | 31.2 °C | -18 kcal/mol
GCAACGCGAAAGCTTAGC ((.(.((....)).).)) | 28.5 °C | -7.66 kcal/mol
GCCCCGCGAAAGCGTTGC ((..(((....)))..)) | 33.5 °C | -9.75 kcal/mol
GATCAAGTTATTGATC ((((((....)))))) | 49.8 °C | -35.8 kcal/mol
GATCACACGAAAGTGATC (((..(((....)))))) | 48.8 °C | -34.3 kcal/mol
GCCAGGGGAAACCCTGAC (.(((((....))))).) | 47.6 °C | -15.4 kcal/mol
GATCGGTTGACCGATC ((((((....)))))) | 60.3 °C | -33.9 kcal/mol
GAGACACGAAAGTGCTC (((.(((....)))))) | 44.6 °C | -16.6 kcal/mol
GACAAACCGAAAGGTGTC (((..(((....)))))) | 43.2 °C | -19.8 kcal/mol
GCCACGGGAAACCGTAGC ((.((((....)))).)) | 46.6 °C | -23.2 kcal/mol
GGTATCTCGAAAGAGACC (((..(((....)))))) | 35.2 °C | -21.1 kcal/mol
ACCAAGAAATTGGT (((((....))))) | 37.5 °C | -13.7 kcal/mol
GCCACCGAAAGGTCTGGC ((((((....)))..))) | 47.4 °C | -19.4 kcal/mol
GGAATGCGAAAGCATCC (((.(((....)))))) | 55.5 °C | -15.9 kcal/mol
GGCCAAACGAAAGTTGCC (((..(((....)))))) | 44 °C | -22.6 kcal/mol
GAGCACCGAAAGGTTCTC (((.(((....))).))) | 45.8 °C | -27.6 kcal/mol

Sequence | Tm [1] | folding enthalpy [2]
GATCGATGCTCGATC ((((((...)))))) | 51.8 °C | -37 kcal/mol
GCCCGGCGAAAGCAGAGC ((.(.((....)).).)) | 47.4 °C | -14.4 kcal/mol
GATCGGCCCCCGATC ((((((...)))))) | 56 °C | -44.9 kcal/mol
GCGTCCGAAAGGACCCGC ((((((....)))..))) | 44.4 °C | -11.4 kcal/mol
GTTTGCGAAAGCATAAAC ((((((....)))..))) | 31.5 °C | -13 kcal/mol
GGTGACGAAAGTCGAACC ((((((....)))..))) | 41.9 °C | -17.6 kcal/mol
GCGCGGCGAAAGCAGAGC ((.(.((....)).).)) | 63.8 °C | -25.1 kcal/mol
GATAGAGAAATCTATC ((((((....)))))) | 36.8 °C | -21.5 kcal/mol
GCTCACGGAAACGTGAAC (.(((((....))))).) | 42.3 °C | -13 kcal/mol
GCGACGCGAAAGCTACGC (((..((....))..))) | 52.5 °C | -18.6 kcal/mol
ATGCGGAAACGCAT (((((....))))) | 57.7 °C | -17.1 kcal/mol
GAGACCGAAAGGTGTCTC ((((((....)))..))) | 51.9 °C | -24 kcal/mol
GGTAACGAAAGTTGACC ((((((....))).))) | 39.2 °C | -20.6 kcal/mol
GCGATCGAAAGATACCGC ((((((....)))..))) | 37.2 °C | -23.8 kcal/mol
ATAGTGAAAACTAT (((((....))))) | 30.4 °C | -12.8 kcal/mol
GATCGACTCTCGATC ((((((...)))))) | 50.9 °C | -40.6 kcal/mol
GTTGCCGAAAGGCCCAAC ((((((....)))..))) | 29.4 °C | -6.79 kcal/mol
GATCGAGAATCGATC ((((((...)))))) | 59.5 °C | -39.8 kcal/mol
GGCTACGAAAGTATTGCC ((((((....)))..))) | 44.1 °C | -20.1 kcal/mol
GTACACGGAAACATGTAC (((((.(....).))))) | 34.2 °C | -28.3 kcal/mol
GGAGCCGAAAGGCGTTCC ((((((....)))..))) | 40 °C | -10.1 kcal/mol
